Broadly, the IC50 is the concentration at which inhibition is half-maximal.

One series deals with MDA-MB-231. The experiment in a line: Cell viability. Format: cell-based. The note with it: Homo sapiens, MDA-MB-231, 72 h, read-out: IC50 value. A digest of the protocol: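 Test compounds were added from stock solutions so that the final DMSO was <1%, and MDA-MB-231 cells were incubated with them for 72 h. Viability was read after exposure and IC50 derived. Data are mean ± s.e.m., n = 3.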
With `c1cnc2c(c1)ccc1cccnc12` [1,10-phenantrholine], the IC50 is 7.21 ± 1.68 µM.
The same measure, in the same setting: the result for `Cc1ccnc2c1ccc1c(C)ccnc12` [4,7-dimethylphenanthroline] reads 14.1 ± 2.58 µM.

The series is the same for the next values; noted with them: read-out: IC50 value; MDA-MB-231, MTT assay, 72 h, mean ± s.e.m., n = 3.
As to `[F][Sb-]([F])([F])([F])([F])[F].[Na+]` [NaSbF6], the IC50 was more than 50 µM.
Consider `[Au+].[F][Sb-]([F])([F])([F])([F])[F].c1ccc([As](c2ccccc2)c2ccccc2)cc1.c1cnc2c(c1)ccc1cccnc12` [AuTri-4], for which the half-maximal inhibitory concentration (IC50) was 3.98 ± 0.359 µM.
For `N.N.[Cl][Pt][Cl]` [cisplatin], the IC50 is 34.6 ± 0.783 µM.
On to `[Au+].[F][Sb-]([F])([F])([F])([F])[F].c1ccc(-c2ccccn2)nc1.c1ccc(P(c2ccccc2)c2ccccc2)cc1` [AuTri-3], for which the IC50 was 6.56 ± 0.354 µM.
Turning to `c1ccc(-c2ccnc3c2ccc2c(-c4ccccc4)ccnc23)cc1` [bathophenanthroline], the IC50 was found to be 7.48 ± 1.64 µM.
The same measure, in the same setting: the value for `CC(=O)OC[C@H]1O[C@@H]([S-])[C@H](OC(C)=O)[C@@H](OC(C)=O)[C@@H]1OC(C)=O.CCP(CC)CC.[Au+]` [auranofin] was 1.31 ± 0.15 µM; that for `c1ccc(-c2ccccn2)nc1` [bipyridine] was 17.5 ± 0.354 µM.

Test system in another series: not given
Test: not given
The note with it: based on gold; cited from earlier work.
Regarding `CC(=O)OC[C@H]1O[C@@H]([S-])[C@H](OC(C)=O)[C@@H](OC(C)=O)[C@@H]1OC(C)=O.CCP(CC)CC.[Au+]` [auranofin], the “MTD (maximum tolerated dose)” value was 12 mg/kg.

In the next series the test system is MDA-MB-231. The experiment in a line: Transmission electron microscopy of mitochondrial morphology. Format: cell-based. The note with it: AuTri-9 10 µM, 1 h. A digest of the protocol: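 MDA-MB-231 cells were exposed to the test compound for 1 h. Vehicle wells received 1% DMSO. Reference inducers were run alongside: staurosporine (apoptosis), hydrogen peroxide (necrosis), rapamycin (autophagy) and erastin (ferroptosis). Mitochondria were imaged by TEM. Maximal cristae width was measured in 10 randomly chosen cells on randomly chosen mitochondria, with up to 3 cristae per mitochondrion and 100 cristae per cell, given as mean ± s.e.m.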
In the case of `CO[C@H]1C[C@@H]2CC[C@@H](C)[C@@](O)(O2)C(=O)C(=O)N2CCCC[C@H]2C(=O)O[C@H]([C@H](C)C[C@@H]2CC[C@@H](O)[C@H](OC)C2)CC(=O)[C@H](C)/C=C(\C)[C@@H](O)[C@@H](OC)C(=O)[C@H](C)C[C@H](C)/C=C/C=C/C=C/1C` [rapamycin], the “morphological changes in mitochondria (TEM)” value is “no distinct morphological changes to mitochondria”.
Still for that read-out and setting: the result for `OO` [H2O2, hydrogen peroxide] reads “mitochondrial structure remains intact”.
Consider `CCOc1ccccc1-n1c(C(C)N2CCN(C(=O)COc3ccc(Cl)cc3)CC2)nc2ccccc2c1=O` (centres unmarked) [erastin], for which the “morphological changes in mitochondria (TEM)” value was “mitochondrial shrinkage”.
Same read-out and setting: the value for `CN[C@@H]1C[C@H]2O[C@@](C)([C@@H]1OC)n1c3ccccc3c3c4c(c5c6ccccc6n2c5c31)C(=O)NC4` [staurosporine] was “no distinct morphological changes to mitochondria”.

These data come from paper PMC8395693 (JACS Au, 2021).
